Activity calls are given as the source filed them. No cut-off for these calls is given here.

Holding throughout (type): functional
The nature of test [1]: Antioxidant activity assessed as inhibition of LDL-oxidation at 20 uM by TBARS assay. The procedure, abridged:
(§1)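 Copper-mediated oxidation of human plasma LDL (120 µg/mL); oxidation quantified by TBARS formation. Mean of two independent experiments, each in duplicate.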

Test [2] can be described thus: Antioxidant activity against LDL-oxidation by TBARS assay. The procedure, abridged: as §1
For test [3], the system named is THP-1. The experiment in a line: Antioxidant activity against LDL-oxidation in human THP1 cells assessed as malondialdehyde level per mg of LDL protein at 1 uM. The procedure, abridged: (§2)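 PMA-differentiated THP-1 macrophages incubated 24 h at 37 °C in serum-free RPMI 1640 with LDL (100 µg/mL) and 2 µM Cu2+, with or without compound. TBARS measured directly in harvested medium, expressed as MDA nmol/mg LDL protein; mean ± SD, n = 3.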

Test [4] in a line: Antioxidant activity assessed as inhibition of apoB100 fragmentation at 10 uM by SDS-PAGE method. The procedure, abridged:
(§3)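 Human LDL in PBS incubated 4 h at 37 °C with 5 µM CuSO4 with or without compound. About 2.0 µg LDL protein run on 7.5% SDS-PAGE, Coomassie-stained, densitometrically scanned; apoB-100 band area given as absorbance units per mm.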

A short description of test [5]: Antioxidant activity against LDL-oxidation assessed as conjugated diene formation lag time at 1.0 uM. In short, it runs like this:
(§4)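 Human plasma LDL (120 µg protein/mL) oxidized with 5 µM CuSO4, with or without compound; conjugated diene formation read as absorbance at 234 nm every 10 min for 4 h. Lag time taken as elapsed time before onset of rapid conjugated hydroperoxide formation.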

A short description of test [6]: Antioxidant activity assessed as inhibition of copper-mediated LDL-oxidation at 20 uM by relative electrophoretic mobility method. The procedure, abridged: (§5)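 LDL (120 µg/mL in PBS) incubated 12 h at 37 °C with 5 µM CuSO4 with or without compound. About 2.0 µg LDL protein run on 0.7% agarose gel, Coomassie-stained, densitometrically scanned; migration distance measured, protection expressed relative to native and fully oxidized LDL.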

The subject of test [7] is THP-1. The experiment in a line: Antioxidant activity against LDL-oxidation in human THP1 cells assessed as malondialdehyde level per mg of LDL protein at 5 uM. The procedure, abridged: as §2
The nature of test [8]: Antioxidant activity assessed as inhibition of apoB100 fragmentation at 20 uM by SDS-PAGE method. In short, it runs like this: as §3
The nature of test [9]: Antioxidant activity assessed as inhibition of copper-mediated LDL-oxidation at 10 uM by relative electrophoretic mobility method. In short, it runs like this:
as §5

Test [10] is described as follows: Antioxidant activity against LDL-oxidation assessed as conjugated diene formation lag time at 3.0 uM. In short, it runs like this:
as §4

`COc1cc(C(OC)C(C)C(C)Cc2ccc3c(c2)OCO3)ccc1O` (centres undefined): the inhibition in [1] was found to be 28.9%. Besides, the IC50 in test [2] came out at 7.9 µM.
The corresponding values for `COc1cc([C@@H](O)[C@H](C)[C@H](C)Cc2ccc3c(c2)OCO3)ccc1O` are 45.7% and 6.3 µM.
For `COc1cc(C[C@H](C)[C@H](C)Cc2ccc(O)c(O)c2)ccc1O`, in that order: 91% and 3.6 µM.
In the case of `COc1cc([C@H]2c3cc4c(cc3C[C@@H](C)[C@@H]2C)OCO4)ccc1O`, the inhibition in test [1] was 40.9%. In addition, 7.3 µM corresponded to half-maximal inhibition in test [2] (IC50).
For `C[C@H](Cc1ccc2c(c1)OCO2)[C@H](C)Cc1ccc2c(c1)OCO2`, the inhibition in test [1] worked out at 0%. Also, in test [2], the result was inactive.
In the case of `COc1cc(C[C@H](C)[C@H](C)Cc2ccc3c(c2)OCO3)ccc1O` [AUSTROBAILIGNAN 6], in test [1], the inhibition was determined as 64.5%. In test [2], this compound registered an IC50 of 7.5 µM.
For the compound `COc1cc(C[C@@H](C)[C@@H](C)Cc2ccc(O)c(OC)c2)ccc1O` [MESODIHYDROGUAIARETIC ACID], the inhibition was found to be 93% in [1]; 54% in test [4]; 82% in [6]; 93% in [8]; 72% in test [9]. In addition, the values for the Activity (in the test on THP-1 [3]; in test [5]; in the test with THP-1 [7]) were 306.3 nmol, 140 min and 35.2 nmol, respectively. The same compound came in with an IC50 in test [2] of 2.6 µM.
Turning to `CC(C)(Sc1cc(C(C)(C)C)c(O)c(C(C)(C)C)c1)Sc1cc(C(C)(C)C)c(O)c(C(C)(C)C)c1` [PROBUCOL], the inhibition in test [1] came to 92%. In [10], the Activity came to 67 min. For the same compound, 3.1 µM corresponded to half-maximal inhibition in test [2] (IC50).

For the origin of these results see ChEMBL document CHEMBL1140775, “Low-density lipoprotein (LDL)-antioxidant lignans from Myristica fragrans seeds” (Bioorg Med Chem Lett, 2008).
